zVAD death inh = inhibitors of zVAD-triggered necroptosis, primary screen, L929 cells; L929 zVAD necroptosis rescue, ATP luminescence, 24 h; with zVAD 60 µM; viability rescue, % at 10 µM; actives 0.38% (n = 220,000); AID 1377, 2008;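 active = activation, scaled between plate controls, above about 75%, limit read from the data; inactive = activation under that limit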
TNF necrop inh = inhibitors of TNF-alpha triggered necroptosis, primary screen, cell-based, Jurkat FADD-/-, single concentration | Jurkat FADD-/- TNF necroptosis rescue, ATP luminescence, 24 h; 0 = TNF only, 100 = no-TNF cells | activation (protection from cell death), % at 10 µM | actives 0.068% (n = 220,000) | AID 463075, 2010;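 active = activation, meaning protection from cell death, of at least 50% relative to plate controls; inactive = activation below 50%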;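 also: necroptosis triggered by 40 ng/mL TNF-alpha added together with compound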
Lipid droplet = inhibitors of hepatocyte lipid droplet formation, primary screen, imaging, high-throughput imaging, BODIPY stain | AML12 mouse hepatocytes, oleate lipid droplets | inhibition, % at 6.5 µM | AID 1656, 2009 | actives 0.4% (n = 240,000);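 active = lipid droplet intensity inhibited by at least 50%, with more than 500 cells counted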
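Test system: AML12 hepatocytes (mouse); reagent: oleate loading, 100 µM; dosing: one dose, 6.5 µM compound; incubation: overnight exposure; signal: fluorescence imaging, 20x objective, two fields per well; read-out basis: % inhibition of corrected integrated BODIPY droplet signal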
Arbovirus inh = antivirals against arbovirus infection, primary screen, cell-based, full library, 10K replicate subset. arbovirus infection cell-based antiviral screen. inhibition, % at 10 µM. actives 0.37% (n = 200,000). AID 1251, 2008; in the data active = inhibition above about 30%
Pf gamet viab = late stage P. falciparum gametocyte viability inhibitors, primary screen, ATP luminescence, HTS | P. falciparum stage V gametocytes, 24 h | inhibition, % at 10.9 µM | actives 0.065% (n = 150,000) | AID 743093, 2013;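 active = inhibition above the mean plus 3 SD of compounds within the control limits, set per campaign, cut at about 38% in these data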
Hep lipid conf = hepatocyte lipid droplet accumulation inhibitors, confirmation, imaging, AML12 mouse hepatocytes, single concentration, high-content; BODIPY lipid droplet imaging; droplets induced with 100 µM oleic acid; shares compounds with Lipid droplet; actives 65% (n = 870); inhibition, % at 5.2 µM; AID 463183, 2010;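 active = inhibition of lipid droplet metric at least 50%, with more than 300 cells in each of four replicates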
AML12 tox img = AML12 hepatocyte cytotoxicity, counter-screen for hepatic lipid droplet formation project, imaging, DAPI nuclear morphology imaging. shares compounds with Lipid droplet. AML12 mouse hepatocytes; stronger effect = higher value; cells fed 100 µM oleate overnight. z-score at 5 µM. actives 3% (n = 870); in the data active = z-score above about 6.3;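 also: compound exposure lasted overnight at 37 °C before fixation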
AML12 tox conf = AML12 hepatocyte cytotoxicity, confirmation, cytotoxicity control for hepatic lipid droplet formation project, cell-based, single concentration; AML12 mouse hepatocyte viability, ATP luminescence; cells loaded with 100 µM oleic acid; cytotoxicity, % at 50 µM; shares compounds with Lipid droplet; 530 tested, under 10 active;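 active = cytotoxicity above 50% in each of four replicates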;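 also: compound exposure lasted overnight at 37 °C before the ATP read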
A number is an active result; i = inactive; nt = not tested or not shown. An excerpt weighted towards active compounds, which were near 0.91% of everything screened.

SMILES	zVAD death inh	TNF necrop inh	Lipid droplet	Arbovirus inh	Pf gamet viab	Hep lipid conf	AML12 tox img	AML12 tox conf
CC(C)c1ccccc1-n1c(SCC(=O)c2ccc3c(c2)NC(=O)CO3)nc2ccccc2c1=O	i	i	54.1	i	i	i	i	i
O=C(c1nn2c(C(F)(F)F)cc(-c3cccs3)nc2c1Br)N1CCCc2ccccc21	i	i	60	i	nt	101	i	i
CCOC(=O)N1CCN(C(=O)CSCC(=O)Nc2nc(-c3cccs3)cs2)CC1	i	i	78.7	i	i	96.9	i	i
Cc1ccc(CNC(=O)CCCc2c[nH]c3ccccc23)cc1	nt	nt	71	nt	nt	74	i	i
CCc1ccc(OCC(=O)N/N=C(\C)c2ccc(-n3ccnc3)cc2)cc1	i	i	54.8	i	i	89.9	i	i
O=C(Nc1ccccc1F)c1cc(S(=O)(=O)N2CCOCC2)cs1	nt	nt	i	nt	nt	nt	nt	nt
COc1cccc(CN2CCN(c3nc4nonc4nc3NC3CC3)CC2)c1	i	i	i	i	nt	nt	nt	nt
COc1cccc(NC2=C(NCCO)C(=O)c3ccccc3C2=O)c1	nt	nt	i	nt	nt	nt	nt	nt
CSc1ccc(/C=C/C(=O)NC(=O)c2ccccc2O)cc1	i	i	i	i	i	nt	nt	nt
COc1cc(/C=C(\C#N)c2nc3ccc(C)cc3[nH]2)c([N+](=O)[O-])cc1OC	i	i	nt	i	i	nt	nt	nt
CCOc1ccc2ccccc2c1/C=N\NC(=O)OC	i	i	i	i	i	nt	nt	nt
Cc1ccccc1OCC(=O)NCCCNC(=O)c1ccccn1	nt	nt	93.1	nt	nt	i	i	nt
COc1cc(/C=N/NC(=O)CSc2cc(C)c(Br)cc2C)ccc1O	i	i	i	i	i	nt	nt	nt
CC1C=CCC2C(=O)N(c3cccc(C(=O)Nc4ccc(F)cc4)c3)C(=O)C12 (configuration not stated)	nt	nt	i	nt	nt	nt	nt	nt
Cc1cccc(NC2=C(NCCO)C(=O)c3ccccc3C2=O)c1	i	i	88.7	i	i	96.8	i	i
Cc1ccc(-n2nnnc2SCC(=O)Nc2ncc(Cc3ccccc3Cl)s2)cc1	i	i	79.4	i	i	104.2	i	i
Cc1ccc(-n2nc3c(=O)n(CC(=O)NC(C)CCc4ccccc4)nc(C)c3c2C)cc1 (configuration not stated)	nt	nt	87.8	nt	nt	77.0	i	i
O=C(CNCCC1=CCCCC1)Nc1ccccc1N1CCCCC1	i	i	103.0	i	nt	i	i	nt
COc1ccc(/C=C(\NC(=O)c2cccs2)C(=O)Nc2cccc3ccccc23)cc1OC	i	i	83.6	i	i	102.4	i	i
COc1cc2c(cc1OC)CN(CC(=O)Nc1ccc(C)c(C)c1)CC2	nt	nt	55.8	nt	nt	i	i	nt
CCC(NC(=O)c1cc(COc2cncc(Cl)c2)on1)c1ccncc1 (configuration not stated)	nt	nt	65.1	nt	nt	i	i	nt
O=C(Nc1ccc(Oc2ccccc2)nc1)C1CCCCN1Cc1ccc(OCCO)cc1 (configuration not stated)	nt	nt	i	nt	nt	nt	nt	nt
CCN1CCN(Cc2ccc(NC(=O)c3cc(NC(=O)c4nccnc4N)cc(OC)c3)cc2C(F)(F)F)CC1	i	i	i	nt	i	nt	nt	nt
CC1=CC(C)(C)N2C(=O)C3(NCCc4c3[nH]c3ccccc43)c3cccc1c32 (configuration not stated)	i	i	62.1	i	i	104.7	i	i
CS(=O)(=O)c1ccc2nc(NC(=O)CS(=O)(=O)Cc3ccccc3)sc2c1	i	i	i	i	i	nt	nt	nt
SMILES	zVAD death inh	TNF necrop inh	Lipid droplet	Arbovirus inh	Pf gamet viab	Hep lipid conf	AML12 tox img	AML12 tox conf
Cn1nc(C(F)(F)F)c(-c2cccc(C(F)(F)F)c2)c1NC(=O)Nc1ccc(F)cc1	i	i	69.0	nt	i	90.0	i	i
CC(=O)c1ccc(Nc2nc(=O)c3cccnc3s2)cc1	i	i	76.7	i	nt	i	i	nt
CC(=O)Nc1ccc(NC2CCCCC2NS(=O)(=O)c2ccccc2)cc1 (configuration not stated)	nt	nt	i	nt	nt	nt	nt	nt
COc1ccc(C(=O)Nc2ccc3c(c2)nc(CCNC(=O)c2ccco2)n3C)cc1	nt	nt	i	nt	nt	nt	nt	nt
Cc1cccc(NC(=O)[C@H](C)NC(=O)[C@@H]2Cc3ccccc3CN2C(=O)OC(C)(C)C)c1	nt	nt	62	nt	nt	100	i	i
CCCNS(=O)(=O)c1ccc(CCC(=O)Nc2cc(Cl)ccc2Oc2ccccc2)cc1	i	i	62.7	i	nt	92.8	i	i
Cc1ccc(CNC(=O)c2ccc3nc4[nH]c5ccccc5c4nc3c2)cc1	i	i	55.0	i	i	90.6	i	nt
O=c1[nH]c(CSc2nnc(-c3ccccc3)n2-c2ccccc2)nc2ccccc12	nt	i	61.8	i	nt	i	i	nt
COc1cc(NC(=O)c2cccs2)c(OC)cc1NC(=O)CCC(=O)Nc1ccc(C)cc1	nt	nt	67.7	nt	nt	107.9	i	i
Cn1nnnc1SCC(=O)Nc1cc(C(C)(C)C)nn1-c1ccccc1	i	i	i	i	nt	nt	nt	nt
Cc1cc(O)c(C)c(O)c1/C=N/NC(=O)c1cccnc1	nt	nt	59.1	nt	i	i	i	nt
CCOc1ccccc1NC(=O)CCCNC(=O)Cn1cnc2sc(C)c(C)c2c1=O	nt	nt	58.7	nt	nt	i	i	i
COC(=O)C1CN(C(=O)COc2ccccc2)c2ccccc2O1 (configuration not stated)	nt	nt	i	nt	nt	nt	nt	nt
CCSC1=N/C(=C\c2ccccc2)C(=O)N1c1ccc(OC)cc1	i	i	i	i	i	nt	nt	nt
CCCCOc1ccc(/C=C/C(=O)OCC(=O)c2c(N)n(C)c(=O)n(C)c2=O)cc1OCC	i	i	52.2	i	i	67.1	i	i
CCCN1C(=O)/C(=C/c2ccc(N3CCOCC3)cc2)NC1=S	i	i	i	i	i	nt	nt	nt
CCn1cc(C(=O)NCC(C)C)c(=O)c2cc(F)c(N3CCN(C)CC3)cc21	i	i	i	nt	i	nt	nt	nt
Cc1ccc(S(=O)(=O)c2nc(S(=O)(=O)c3ccc(C)cc3)c(N3CCN(CCO)CC3)s2)cc1	nt	nt	i	nt	nt	nt	nt	nt
Cc1ccc(-c2ccc(=O)n(CC(=O)NCC3COCCO3)n2)cc1 (configuration not stated)	nt	nt	i	nt	nt	nt	nt	nt
COCC1CCCC1OS(N)(=O)=O (configuration not stated)	nt	nt	i	nt	i	nt	nt	nt
COCCn1c(C)nnc1SCC(=O)NNC(=O)c1ccc(Br)cc1	nt	nt	i	nt	nt	nt	nt	nt
CCc1cccc(NC(=O)CCCn2nc(CC)n3c(cc4occc43)c2=O)c1	nt	nt	52.8	nt	nt	94.2	i	i
CCOC(=O)c1c(C)[nH]c(C)c1S(=O)(=O)N1CCN(c2ccc([N+](=O)[O-])cc2)CC1	nt	nt	92.7	nt	nt	i	i	nt
Cc1ccc(OCC(=O)NCCNC(=O)c2ccc(C)nc2)cc1	nt	nt	i	nt	nt	nt	nt	nt
CCOc1ccc(NC(=O)CN2C(=O)c3cccc4cccc2c34)cc1	nt	nt	nt	nt	i	nt	nt	nt
COc1cccc(N2CC(O)Cn3c2nc2c3c(=O)[nH]c(=O)n2C)c1 (configuration not stated)	nt	nt	i	nt	i	nt	nt	nt
C=CCC[C@H](Cc1ccc(F)cc1)C(=O)OC[C@@H](Cc1c[nH]c2ccccc12)NC(=O)[C@H](CC=C)CC(=O)N(CCO)Cc1ccccc1	nt	nt	nt	nt	i	nt	nt	nt
